Laboratory results: BindingDB's records for doi:10.1016/j.ejmech.2011.10.026 (National Cheng Kung University, 2012)

Each molecule was assayed against T1, Nitric oxide synthase, inducible (Mus musculus, UniProt P29477) (assay: Inhibition of iNOS-mediated nitric oxide production in LPS-stimulated mouse BV2 cells measured after 24 hrs of post-stimulation by Griess reaction method).
T1 sequence (P29477 whole entry): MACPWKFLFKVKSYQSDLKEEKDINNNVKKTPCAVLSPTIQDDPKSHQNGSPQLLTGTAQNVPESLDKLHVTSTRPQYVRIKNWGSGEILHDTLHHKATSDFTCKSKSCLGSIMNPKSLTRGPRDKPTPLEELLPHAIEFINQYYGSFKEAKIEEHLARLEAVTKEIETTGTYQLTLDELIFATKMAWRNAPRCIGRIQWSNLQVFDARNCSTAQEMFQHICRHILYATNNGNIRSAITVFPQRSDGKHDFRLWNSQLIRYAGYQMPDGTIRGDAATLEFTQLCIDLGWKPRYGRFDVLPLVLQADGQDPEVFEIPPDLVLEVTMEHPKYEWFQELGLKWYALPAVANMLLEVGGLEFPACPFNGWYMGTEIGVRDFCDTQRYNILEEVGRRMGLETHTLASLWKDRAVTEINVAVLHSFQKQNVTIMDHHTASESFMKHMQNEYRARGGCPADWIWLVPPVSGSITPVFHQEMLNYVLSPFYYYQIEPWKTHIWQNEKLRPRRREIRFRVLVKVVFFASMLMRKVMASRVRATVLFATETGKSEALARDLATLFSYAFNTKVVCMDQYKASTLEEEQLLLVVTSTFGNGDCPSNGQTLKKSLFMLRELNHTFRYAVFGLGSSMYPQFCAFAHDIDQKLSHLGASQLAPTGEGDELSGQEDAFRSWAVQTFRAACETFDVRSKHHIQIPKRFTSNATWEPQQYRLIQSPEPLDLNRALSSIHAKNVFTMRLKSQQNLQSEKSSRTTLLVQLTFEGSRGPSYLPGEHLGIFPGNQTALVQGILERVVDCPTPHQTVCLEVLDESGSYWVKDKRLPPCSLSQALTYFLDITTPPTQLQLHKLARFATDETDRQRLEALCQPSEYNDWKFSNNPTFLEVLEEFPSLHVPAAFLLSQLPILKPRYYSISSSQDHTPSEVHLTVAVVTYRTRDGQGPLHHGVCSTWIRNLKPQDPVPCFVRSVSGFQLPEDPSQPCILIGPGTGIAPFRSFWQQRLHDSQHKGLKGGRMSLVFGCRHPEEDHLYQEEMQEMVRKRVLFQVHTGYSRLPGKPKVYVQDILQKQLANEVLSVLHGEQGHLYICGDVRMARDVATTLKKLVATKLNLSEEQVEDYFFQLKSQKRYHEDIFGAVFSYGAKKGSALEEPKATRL
Outline: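 Murine BV2 microglia in DMEM with 5% FBS were given compound at 1–50 µM and stimulated with LPS 0.5 µg/mL. Nitrite accumulated in the medium was measured by Griess reagent 24 h after stimulation. IC50 given as mean ± SEM of three experiments on different days using cells from different passages.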

SMILES | IC50 [µM]
Cc1ccsc1/C=C/C(=O)c1cc(C(=O)/C=C/c2sccc2C)c(O)cc1O | 43.3
O=C(/C=C/c1ccccc1)c1cc(C(=O)/C=C/c2ccccc2)c(O)cc1O | 5.44
COc1ccc(/C=C/C(=O)c2cc(C(=O)/C=C/c3ccc(OC)c(OC)c3OC)c(O)cc2O)c(OC)c1OC | 7.04
COc1cccc(/C=C/C(=O)c2cc(C(=O)/C=C/c3cccc(OC)c3OC)c(O)cc2O)c1OC | 1.82
Cc1ccc(/C=C/C(=O)c2cc(C(=O)/C=C/c3ccc(C)o3)c(O)cc2O)o1 | 36.3

Next, values leading:

IC50 [µM] | SMILES
8.65 | O=C(/C=C/c1ccccn1)c1cc(C(=O)/C=C/c2ccccn2)c(O)cc1O
4 | O=C(/C=C/c1ccco1)c1cc(C(=O)/C=C/c2ccco2)c(O)cc1O
23.3 | COc1ccc(OC)c(/C=C/C(=O)c2cc(C(=O)/C=C/c3cc(OC)ccc3OC)c(O)cc2O)c1
8.09 | COc1cccc(/C=C/C(=O)c2cc(C(=O)/C=C/c3cccc(OC)c3)c(O)cc2O)c1
25.7 | COc1ccc(/C=C/C(=O)c2cc(C(=O)/C=C/c3ccc(OC)cc3)c(O)cc2O)cc1
17.7 | CC(=O)c1cc(C(=O)C=Cc2ccc3c(c2)OCO3)c(O)cc1O
0.95 | COc1ccc(/C=C/C(=O)c2cc(C(=O)/C=C/c3ccc(OC)c(OC)c3)c(O)cc2O)cc1OC
